High-throughput results from PubChem.
Only some compounds are listed: those with a hit (about 7.2% of all), similar ones and a draw of the others.
PostGolgi yeast: phenotypic screen on post-Golgi transport, primary screen. post-Golgi transport phenotypic cell assay. inhibition, % at 10 µM. actives 0.9% (n = 98,000);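 note: yeast cells grown in 1536-well plates; yeast grown about 18 h at 30C before absorbance read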
E coli WT exp: growth inhibitors of wild-type E. coli, primary screen, strain BW25113, expanded library, OD600; AID 710, 2007; OD600 absorbance; actives 0.15% (n = 98,000); growth inhibition, % at 100 µM;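 active = growth inhibition above about 50% at one test dose, limit read from the data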;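 note: growth measured after 20 h incubation at 37 °C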
Ecoli tolC: growth inhibitors of E. coli tolC mutant, primary screen, strain BW25113 ΔtolC::kan, 384-well. OD615. growth inhibition, % at 10 µM (by protocol). actives 2.2% (n = 65,000);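 active = growth inhibition at or above a cutoff equal to the mean over every tested compound plus 3 SD, cut at about 60% in these data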;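 note: growth measured after 20 h incubation at 37 °C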
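Test system: tolC-deleted E. coli BW25113; medium: LB with kanamycin 50 µg/mL; compound: single-point testing at 10 µM; incubation: 20 h compound exposure of bacteria at 37 °C; signal: OD at 615 nm; evaluation: growth inhibition in percent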
PostGolgi ctrl: growth inhibition of yeast control strain, primary screen, counter-screen for post-Golgi transport modulator project; efflux-deficient yeast background strain, growth absorbance A615, 16 h; inhibition, % at 10 µM; actives 5% (n = 98,000)
PLAP act: PLAP enzyme activators, biochemical, luminescence, HTS | Alkaline phosphatase, placental type (Homo sapiens), P05187 | activation fold at 20 µM | actives 1.2% (n = 96,000) | purified PLAP enzyme, luminescent substrate read-out; active compounds read high; in the data active = activation fold above about 2
Target sequence (P05187 whole entry, looked up): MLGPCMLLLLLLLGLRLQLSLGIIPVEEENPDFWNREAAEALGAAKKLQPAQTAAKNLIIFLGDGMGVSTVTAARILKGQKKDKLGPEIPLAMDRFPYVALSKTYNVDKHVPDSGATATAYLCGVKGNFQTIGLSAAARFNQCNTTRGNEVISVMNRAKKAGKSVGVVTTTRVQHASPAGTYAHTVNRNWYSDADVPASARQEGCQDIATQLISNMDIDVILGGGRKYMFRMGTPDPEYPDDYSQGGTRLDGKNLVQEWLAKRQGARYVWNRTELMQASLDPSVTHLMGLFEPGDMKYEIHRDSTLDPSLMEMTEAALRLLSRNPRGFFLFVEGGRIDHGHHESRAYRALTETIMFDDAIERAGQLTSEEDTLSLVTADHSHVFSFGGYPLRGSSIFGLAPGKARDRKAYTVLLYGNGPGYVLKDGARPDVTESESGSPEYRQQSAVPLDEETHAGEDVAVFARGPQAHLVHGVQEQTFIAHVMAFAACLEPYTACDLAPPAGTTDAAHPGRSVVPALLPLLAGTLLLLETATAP
* = called active by the depositor; / = no result shown. Cut-off read from the data, not from the text of the source, unless noted: active = inhibition above about 30%; inactive = the rest.

SMILES | PostGolgi yeast | E coli WT exp | Ecoli tolC | PostGolgi ctrl | PLAP act
COc1ccc(C(=O)c2c(C(F)(F)F)oc3c2C(=O)c2ccccc2C3=O)cc1OC | 37* | -7 | / | 27 | 1.7
Cc1c(C)n(CC(O)CN2C(=O)c3ccccc3S2(=O)=O)c2ccccc12 (centres undefined) | 2 | 1 | / | 33* | 1.1
Cc1nc(SC2CCOC2=O)c2c(C)c(C)sc2n1 (centres undefined) | 9 | -5 | / | 36* | 1
Cc1cc(C)c2c(n1)nn1c(NCCCn3ccnc3)cc(C)nc21 | / | / | -34 | / | 2.5*
NC(=O)c1c(NC(=O)CN2CCCC2)sc2c1CCCC2 | 0 | 8 | 0 | -12 | 1.5
Cc1onc(-c2ccccc2Cl)c1C(=O)Nc1cccc2cccnc12 | 0 | -6 | 30 | 33* | 0.8
COC(=O)c1ccc(NC(=O)CN2CCN(S(=O)(=O)c3cc(Cl)ccc3OC)CC2)cc1 | 1 | 7 | 9 | 22 | 1.4
CCOC(=O)COn1c(=O)c(=O)n(O)c2ccccc21 | -4 | 6 | -10 | 6 | 0.9
COc1ccc(-c2cc(C(F)(F)F)nc(-n3cc(Cl)cn3)n2)cc1 | 12 | 0 | / | 41* | 1.9
O=c1c2c3c(sc2nc2n1CCCCC2)CCCC3 | -14 | -9 | 23 | 31* | 1
COc1ccc(-c2nc(-c3cccs3)c(-c3cccs3)[nH]2)cc1O | -1 | -5 | 97* | 31* | 1.2
COCCCn1c(CCC(=O)O)ccc1-c1cccs1 | -2 | 1 | 2 | 30* | 1.2
Cc1[nH]nc2c1C1(CCN(C(=O)c3ccccc3)CC1)C(C#N)=C(N)O2 | 6 | 2 | -9 | 5 | 0.9
C=CCn1c(SCc2c(C(=O)OC)sc(N)c2C(=O)OC)nnc1-c1ccc(Br)cc1 | 11 | 3 | / | 20 | 1.6
C(=N\Nc1ncnc2sc3c(c12)CCC3)/c1cccs1 | 19 | 3 | / | 34* | 1.3
O=C(Nc1ccc(N2CCOCC2)c(C(=O)O)c1)c1ccco1 | 8 | -4 | / | 3 | 1
CC1CCN(c2cc(C#N)c(C#N)cc2[N+](=O)[O-])CC1 | 0 | -7 | / | 76* | 1
Cc1ccc(C(=O)N2CCN(c3cccc(Cl)c3)CC2)cc1C | 0 | -13 | 68* | 26 | 1.6
Clc1ccc(OCCCNCc2ccccc2)c(Br)c1 | -37 | 68* | / | 31* | 1.5
O=C(NCc1cccnc1)/C(=C/c1ccc(-c2cccc(Cl)c2)o1)S(=O)(=O)c1ccccc1 | 11 | -11 | / | 37* | 0.9
CCCCNS(=O)(=O)c1ccc(NC(=O)c2c(-c3ccccc3Cl)noc2C)cc1 | -5 | -8 | / | 7 | 1
CC(C)Oc1ccc(/C(O)=C2/C(=O)C(=O)N(CCCN3CCOCC3)C2c2ccncc2)cc1 (centres undefined) | / | / | -14 | / | /
CCOC(=O)C(C)C1(O)c2ccccc2-c2ncccc21 (centres undefined) | 3 | 0 | -26 | 8 | 1.2
COc1cccc(-c2cc(C(=O)N3CCN(C(c4ccccc4)c4ccccc4)CC3)no2)c1 | 38* | -14 | -4 | 1 | 0.8
CCCCCCSc1nnc(-c2cnn(-c3ccccc3)c2-n2cccc2)n1C | -10 | -8 | / | 61* | 1.5
SMILES | PostGolgi yeast | E coli WT exp | Ecoli tolC | PostGolgi ctrl | PLAP act
CC(C)COc1ccc(CSCCNC(=S)Nc2ccccc2)cc1 | -5 | -14 | / | 19 | 1
c1ccc(-c2csc(NNC3=NCCCCC3)n2)cc1 | 2 | -29 | / | -5 | 2.1*
O=c1oc(Nc2cccc(F)c2)nc2ccccc12 | -1 | -4 | / | 18 | 1
Cc1noc(C)c1C(=O)OCC(=O)NCCC1=CCCCC1 | -6 | 5 | 1 | -3 | 1.1
CC1CCCN(C(=O)CSc2cnc3ccccc3n2)C1 (centres undefined) | 3 | 2 | / | 15 | 0.8
O=C(NCC(c1cccnc1)N1CCOCC1)c1ccc2c(c1)OCO2 (centres undefined) | -1 | 3 | -23 | 0 | /
c1ccc2c(c1)ccc1nnc(SCc3ccc4c(c3)OCO4)n12 | -7 | -8 | / | 6 | 0.9
CC(=O)c1c(C)[nH]c(C(=O)OCCCCN2C(=O)c3ccccc3C2=O)c1C | 6 | -11 | 22 | 11 | 1
Cc1ccc(S(=O)(=O)N2CCOCC2)cc1C(=O)OCC(=O)N1CCc2ccccc2C1 | -1 | -6 | -6 | 11 | 1.7
CCN(CC)S(=O)(=O)c1ccc(F)c(C(=O)NCCC(C)C)c1 | 6 | -4 | 2 | 4 | /
CCCCOc1ccc(S(=O)(=O)Nc2cc(OC)ccc2OC)cc1 | 2 | -9 | 70* | 51* | 1.2
O=C(/C=C/c1ccc(Cl)cc1)N1CCN(c2ccc(Cl)cc2[N+](=O)[O-])CC1 | -14 | -22 | / | 93* | 1.1
O=c1[nH]c2cc3c(cc2cc1C(c1nnnn1CC1CCCO1)N1CCCCCC1)OCCO3 (centres undefined) | 3 | 2 | / | 9 | 1.5
COc1cc2c(cc1OC)C(C(=O)Nc1ccc3c(c1)OCCO3)C(c1cccnc1)N(C)C2=O (centres undefined) | -4 | -4 | -2 | 1 | 1.4
Cc1csc(N(C(=O)c2cccc(S(=O)(=O)N3CCCC3)c2)c2ccccc2)n1 | -8 | -5 | / | 9 | 1.2
O=C(CN(C1CCCCC1)S(=O)(=O)c1ccc(Cl)cc1)NCCCO | -4 | -1 | -4 | 1 | 1.6
O=C(CSc1nnc(COc2ccccc2)n1-c1ccccc1)c1cccs1 | -2 | -24 | 32 | 41* | 0.9
CN(C1CCCCC1)S(=O)(=O)c1ccc(NC(=O)c2ccc(Br)o2)cc1 | -7 | -7 | 70* | 35* | 1.3
COc1ccc(CNC(=O)C(CCSC)NC(=O)c2ccco2)cc1 (centres undefined) | 0 | 2 | / | -3 | 1
CCn1cc(Br)c(C(=O)Nc2ccc(C(=O)OC(C)C)cc2)n1 | 4 | 2 | 67* | -9 | 1.4
Cc1ccc2cc(C#N)c(N3CCCC3)nc2c1C | -1 | -10 | 4 | 47* | 0.8
C(=C/c1ccnc2nc(SC/C=C/c3ccccc3)nn12)/c1ccccc1 | -1 | -12 | / | 5 | 1
Cc1cc(C)cc(NC(=O)CSc2nc3ccncc3[nH]2)c1 | 0 | 12 | / | 16 | 2.2*
C=CCc1ccc(OCC(O)CN2CCC(Cc3ccccc3)CC2)c(OC)c1 (centres undefined) | 98* | 18 | / | 63* | 1.7
N#C/C(=C(/O)CSc1nnc(Cc2cccs2)n1C1CCCCC1)c1nc2ccccc2[nH]1 | -5 | -3 | 26 | -12 | 2.7*
CCOc1ccc(Br)cc1C1C(C(=O)OC)=C(N)Oc2cc(N(C)C)ccc21 (centres undefined) | 1 | -15 | / | 31* | 1.4
